IDE act – human IDE activators in live cells, primary screen, fluorescence polarization, HEK cells, FAbeta-B substrate; Insulin-degrading enzyme (Homo sapiens), P14735; FAbeta-B cleavage; 0% vehicle, 100% cell-free pure enzyme wells; activation, % at 5.96 µM; 340,000 compounds, 0.073% hits; AID 493087, 2011;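 active means activation above the mean of all tested compounds plus 3 SD, set per screening campaign, cut at about 17% in these data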
Target sequence (P14735 whole entry, looked up): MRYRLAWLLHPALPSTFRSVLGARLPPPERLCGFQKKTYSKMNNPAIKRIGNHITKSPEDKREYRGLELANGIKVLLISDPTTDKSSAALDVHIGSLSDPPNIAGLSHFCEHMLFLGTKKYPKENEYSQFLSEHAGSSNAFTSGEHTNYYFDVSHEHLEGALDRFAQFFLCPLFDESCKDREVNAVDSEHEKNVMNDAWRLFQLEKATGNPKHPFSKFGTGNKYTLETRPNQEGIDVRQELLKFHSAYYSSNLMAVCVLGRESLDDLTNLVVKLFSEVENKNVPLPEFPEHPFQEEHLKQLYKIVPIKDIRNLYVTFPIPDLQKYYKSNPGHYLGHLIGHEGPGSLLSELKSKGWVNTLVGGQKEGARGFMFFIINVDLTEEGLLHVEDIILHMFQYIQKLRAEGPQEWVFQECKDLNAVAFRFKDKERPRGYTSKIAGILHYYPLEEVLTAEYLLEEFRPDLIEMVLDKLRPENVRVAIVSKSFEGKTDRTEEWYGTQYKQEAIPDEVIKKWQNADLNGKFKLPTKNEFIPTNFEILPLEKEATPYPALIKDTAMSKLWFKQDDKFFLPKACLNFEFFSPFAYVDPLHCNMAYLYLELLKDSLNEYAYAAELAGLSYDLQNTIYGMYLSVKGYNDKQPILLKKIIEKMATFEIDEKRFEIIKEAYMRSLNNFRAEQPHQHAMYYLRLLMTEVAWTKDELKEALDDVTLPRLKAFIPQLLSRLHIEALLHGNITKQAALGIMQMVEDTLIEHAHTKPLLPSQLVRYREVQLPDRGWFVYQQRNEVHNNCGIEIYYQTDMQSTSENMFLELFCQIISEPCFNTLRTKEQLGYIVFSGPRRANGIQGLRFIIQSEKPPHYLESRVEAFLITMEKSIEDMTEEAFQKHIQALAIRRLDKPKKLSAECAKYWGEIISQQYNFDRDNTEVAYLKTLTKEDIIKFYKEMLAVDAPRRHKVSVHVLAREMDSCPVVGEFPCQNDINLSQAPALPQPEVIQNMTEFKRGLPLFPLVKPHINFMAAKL
procasp7 counter – procaspase-7 activators, primary screen, counter-screen for procaspase-3 activator project, biochemical, absorbance, HTS, human; Caspase-7 (Homo sapiens), P55210; recombinant procaspase-7, Ac-DEVD-pNA absorbance 405 nm; D23A/D198A/D206A triple mutant, cannot self-cleave; scale: DMSO 0, 5 µM enzyme 100; activation, % at 8.5 µM; 330,000 compounds, 0.093% hits; AID 463210, 2010;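 active means percent activation above the screen-wide mean plus 3 SD, cut at about 25% in these data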
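Assay system: Uncleavable procaspase-7 mutant enzyme; Input: 2 µM procaspase-7 mutant as dispensed; Also added: DEVD-pNA substrate; Medium: Zinc-free HEPES pH 7.4 with 300 mM NaCl, 0.01% Triton X-100; Timing: 1 h compound preincubation, 2 h substrate cleavage, 25 °C; Measured by: Epi-absorbance of released pNA at 405 nm, two timepoints.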
procasp3 activ – activators of human procaspase-3 D3A mutant, primary screen, biochemical, absorbance, PC-3 D3A mutant, single concentration; Caspase-3 (Homo sapiens), P42574; recombinant procaspase-3 D3A, Ac-DEVD-pNA absorbance 405 nm; 330,000 compounds, 0.11% hits; activation, % at 8.5 µM;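 active means activation above the mean of all tested compounds plus 3 SD, cut at about 21% in these data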;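 further: 0% = DMSO alone and 100% = DMSO wells spiked with extra 5 µM PC-3 D3A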
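Assay system – Procaspase-3 D3A mutant · Benchmarks – DMSO low control, extra-enzyme high control · Technique – 405 nm absorbance of p-nitroaniline, reads at 0 and 120 min · Doses – 8.5 µM nominal · Measure – % activation between DMSO and enzyme-spiked controls · Also added – Ac-DEVD-pNA chromogenic peptide substrate · Schedule – 1 h compound preincubation, 2 h substrate hydrolysis at 25 °C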
TPT1 inh – Candida albicans TPT1 enzyme inhibitors, primary screen, biochemical, fluorescence polarization; inhibition, % at 5 µM; tRNA 2'-phosphotransferase TPT1 (Candida albicans SC5314); 300,000 compounds, 0.81% hits; recombinant caTPT1, FP RNA substrate dephosphorylation;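 active means inhibition above the mean of all tested compounds plus 3 SD, set per screening campaign, cut at about 24% in these data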;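 further: plate controls were DMSO alone for no effect and ferristatin control at 100 nM for full effect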
IDE inh – human IDE inhibitors in live cells, primary screen, fluorescence polarization, HEK cells, FAbetaB substrate | 320,000 compounds, 0.41% hits | FAbetaB cleavage | Insulin-degrading enzyme (Homo sapiens), P14735 | inhibition, % at 5.59 µM;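 active means percent inhibition above the average of all tested compounds plus 3 SD, set per screening campaign, cut at about 16% in these data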;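 further: IDE supplied by intact live HEK cells; FP after avidin binding of uncleaved biotin substrate so inhibition keeps polarization high; 0% = DMSO wells and 100% = 60 µM reference IDE inhibitor Ii1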
TPT1 inh confirm – Candida albicans TPT1 inhibitors, confirmation, biochemical, fluorescence polarization, triplicate; shares compounds with TPT1 inh; recombinant caTPT1, RNase T1 coupled; inhibition, % at 5 µM; 2,400 compounds, 74% hits; AID 2149, 2009;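 active means inhibition above the primary screen limit, the mean inhibition of all tested compounds plus 3 SD, cut at about 25% in these data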
RNase T1 inh – RNase T1 inhibitors, counter-screen for TPT1 inhibitor project, biochemical, fluorescence polarization | shares compounds with TPT1 inh | AID 2153, 2009 | RNase T1 cleavage, 1536-well | 2,400 compounds, 83% hits | inhibition, % at 5 µM;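 active means inhibition above the solvent-only control well mean plus 3 SD, limit set per screening run, cut at about 23% in these data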;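 further: plate controls were DMSO wells with enzyme for no effect and wells without RNase T1 for full effect; inhibitors block cleavage so intact labeled substrate keeps polarization high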
IDE inh confirm – human IDE inhibitors in live cells, confirmation, fluorescence polarization, HEK cells, FAbetaB substrate; 1,200 compounds, 51% hits; FAbetaB cleavage; inhibition, % at 5.59 µM; AID 435028, 2010; shares compounds with IDE inh;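 active means mean inhibition across triplicate wells above the cutoff set by the earlier primary insulin-degrading enzyme screen, cut at about 16% in these data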;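 further: 0% = DMSO wells and 100% = 60 µM reference IDE inhibitor Ii1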
HEK cytotox – cytotoxicity in HEK cells, cytotoxicity control for IDE inhibitor project, cell-based, luminescence. shares compounds with IDE inh. HEK293 cytotoxicity, ATP luminescence. inhibition, % at 5.59 µM. 1,200 compounds, 28% hits; in the data active means inhibition above about 22%;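 further: 0% = vehicle wells and 100% = reference cytotoxic drug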
PC3 D3A act – procaspase-3 activators, counter-screen for dual procaspase-3/7 activator project, biochemical, absorbance, PC-3 D3A mutant, human; shares compounds with procasp7 counter; recombinant PC-3 D3A, Ac-DEVD-pNA absorbance 405 nm; aspartates 9, 28, 175 changed to alanine; 100% = enzyme control; activation, % at 8.5 µM; 290 tested, under 10 active; AID 493114, 2011;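 active means mean percent activation across triplicates above a set limit taken from the earlier primary procaspase-3 screen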;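 further: 0% = DMSO wells and 100% = DMSO wells with 5 µM added PC-3 D3A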
PC7 dual conf – activation of procaspase-7 enzyme – biochemical, absorbance, human, dual procaspase-3/-7 activator project, confirmation; shares compounds with procasp7 counter; recombinant procaspase-7, Ac-DEVD-pNA absorbance 405 nm; D23A/D198A/D206A mutant that cannot self-cleave; activation, % at 8.5 µM; 290 tested, under 10 active; AID 493115, 2011;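 active means mean activation above a set limit carried over from the earlier primary screen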;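 further: 0% = DMSO only and 100% = DMSO with added 5 µM PC-7 enzyme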
Active calls of the source: *. Hits are enriched below; roughly 1.2% of the tested compounds scored in any of these assays.

What do the screens show for `CC1Cc2cc(S(=O)(=O)N3CCN(c4ccc(Cl)cc4)CC3)ccc2N1C(=O)C1CC1` (stereo not drawn)?
IDE act: 0; procasp7 counter: 3; procasp3 activ: 9; TPT1 inh: 3; IDE inh: 6

What do the screens show for `O=[N+]([O-])c1ccc(/C=C/C2=NN(c3ccccc3)C(c3ccco3)C2)cc1` (stereo not drawn)?
IDE act: -100; procasp7 counter: -2; procasp3 activ: -5; TPT1 inh: 70*; IDE inh: 36*; TPT1 inh confirm: 64*; RNase T1 inh: 66*; IDE inh confirm: 53*; HEK cytotox: 19

Results for CCOC(=O)c1c(/N=C/N(C)C)sc(/C=N/Nc2ccccc2)c1-c1ccccc1 ?
IDE act: 7; procasp7 counter: -3; procasp3 activ: -5; TPT1 inh: 21; IDE inh: 4

How did COc1ccc(-n2c(C)cc(/C=C3\SC(=S)N(Cc4ccco4)C3=O)c2C)cc1 do in these assays?
IDE act: -8; procasp7 counter: 7; procasp3 activ: 2; TPT1 inh: 122*; IDE inh: 17*; TPT1 inh confirm: 122*; RNase T1 inh: 123*; IDE inh confirm: 18*; HEK cytotox: 11

Results for CS(=O)(=O)c1ccc(C(=O)OCC(=O)N(CCc2ccccc2)Cc2ccccc2)cc1 ?
IDE act: 0; procasp7 counter: 12; procasp3 activ: 10; TPT1 inh: 0; IDE inh: 0

Results for O=C(C1=NN(c2ccccc2)C2C(=O)N(c3ccccc3)C(=O)C12)c1ccccc1 (stereo not drawn) ?
IDE act: -20; procasp7 counter: 41*; procasp3 activ: 26*; TPT1 inh: 28*; IDE inh: 19*; TPT1 inh confirm: 32*; RNase T1 inh: 45*; IDE inh confirm: 23*; HEK cytotox: 12; PC3 D3A act: 40*; PC7 dual conf: 27*

How did CCN1/C(=C/c2cc[n+](CCCS(=O)(=O)[O-])c3ccccc23)Sc2ccccc21 do in these assays?
IDE act: -8; procasp7 counter: -12; procasp3 activ: -10; TPT1 inh: 48*; IDE inh: 26*; TPT1 inh confirm: 37*; RNase T1 inh: 52*; IDE inh confirm: 28*; HEK cytotox: 10

Compound activity from PubChem BioAssay.
